Experimental data: the M2OR odorant receptor database
Numbering of substitutions follows the chain as printed.

Assays:
Settings in all cases: stereoisomer not certain
[1] = system: T1, O10A2 H43R H207R K258T
T1 sequence (whole entry): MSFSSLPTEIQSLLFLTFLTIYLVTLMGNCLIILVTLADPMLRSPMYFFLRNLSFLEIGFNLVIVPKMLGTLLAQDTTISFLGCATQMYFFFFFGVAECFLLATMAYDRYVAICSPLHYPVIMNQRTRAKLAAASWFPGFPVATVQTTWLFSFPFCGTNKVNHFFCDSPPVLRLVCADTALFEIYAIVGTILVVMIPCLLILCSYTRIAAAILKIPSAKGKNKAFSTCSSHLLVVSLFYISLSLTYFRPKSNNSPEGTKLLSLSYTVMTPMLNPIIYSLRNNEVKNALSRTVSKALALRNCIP
Method in brief: (§1)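 Assay methods differ from source to source, frequently being transient luciferase assays in mammalian cell lines. For each receptor–molecule pair, the label responsive (active) applies when the original authors judged the measured signal statistically different from baseline, and non-responsive (inactive) applies otherwise.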

[2] = system: T2, O10A3 C8G
T2 sequence (whole entry): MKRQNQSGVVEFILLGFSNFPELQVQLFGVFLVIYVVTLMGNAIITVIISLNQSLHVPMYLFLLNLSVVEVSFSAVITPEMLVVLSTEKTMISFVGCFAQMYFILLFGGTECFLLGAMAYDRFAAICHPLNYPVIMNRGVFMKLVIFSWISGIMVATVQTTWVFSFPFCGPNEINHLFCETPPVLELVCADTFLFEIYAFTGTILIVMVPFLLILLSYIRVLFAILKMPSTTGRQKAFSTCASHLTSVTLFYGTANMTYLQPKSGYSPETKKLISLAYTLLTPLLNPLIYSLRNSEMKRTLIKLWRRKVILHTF
Method in brief: as §1

[3] = system: T3, O10A6
T3 sequence (whole entry): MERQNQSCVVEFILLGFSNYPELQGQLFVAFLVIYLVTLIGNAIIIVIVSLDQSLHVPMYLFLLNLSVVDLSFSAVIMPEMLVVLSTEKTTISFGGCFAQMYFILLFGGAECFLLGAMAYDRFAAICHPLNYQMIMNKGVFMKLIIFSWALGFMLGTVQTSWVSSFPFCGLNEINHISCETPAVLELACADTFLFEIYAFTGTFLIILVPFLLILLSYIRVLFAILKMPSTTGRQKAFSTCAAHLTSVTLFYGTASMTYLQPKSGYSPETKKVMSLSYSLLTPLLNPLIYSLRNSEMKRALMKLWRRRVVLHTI
Method in brief: as §1

[4] = system: T4, O10AD G65C
T4 sequence (whole entry): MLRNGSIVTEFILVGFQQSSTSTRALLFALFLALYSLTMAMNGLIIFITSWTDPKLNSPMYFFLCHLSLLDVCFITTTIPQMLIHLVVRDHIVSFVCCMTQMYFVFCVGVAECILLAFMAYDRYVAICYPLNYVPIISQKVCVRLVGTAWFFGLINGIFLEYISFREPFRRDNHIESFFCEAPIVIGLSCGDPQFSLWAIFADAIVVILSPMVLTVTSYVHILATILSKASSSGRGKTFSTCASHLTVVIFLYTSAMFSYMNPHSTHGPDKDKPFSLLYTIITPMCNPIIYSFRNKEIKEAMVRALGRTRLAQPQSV
Method in brief: as §1

[5] = system: T5, O10D3 V134A R197K
T5 sequence (whole entry): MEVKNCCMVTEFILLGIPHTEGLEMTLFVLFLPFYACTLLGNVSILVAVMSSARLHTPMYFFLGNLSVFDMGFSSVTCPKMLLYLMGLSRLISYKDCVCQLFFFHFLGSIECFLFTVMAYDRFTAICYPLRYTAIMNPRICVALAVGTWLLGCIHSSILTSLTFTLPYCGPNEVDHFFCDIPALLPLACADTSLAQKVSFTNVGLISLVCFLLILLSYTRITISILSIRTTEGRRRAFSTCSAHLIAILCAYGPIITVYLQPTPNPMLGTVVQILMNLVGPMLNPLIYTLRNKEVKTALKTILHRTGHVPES
Method in brief: as §1

[6] = system: T6, O10G4 L24P V195E
T6 sequence (whole entry): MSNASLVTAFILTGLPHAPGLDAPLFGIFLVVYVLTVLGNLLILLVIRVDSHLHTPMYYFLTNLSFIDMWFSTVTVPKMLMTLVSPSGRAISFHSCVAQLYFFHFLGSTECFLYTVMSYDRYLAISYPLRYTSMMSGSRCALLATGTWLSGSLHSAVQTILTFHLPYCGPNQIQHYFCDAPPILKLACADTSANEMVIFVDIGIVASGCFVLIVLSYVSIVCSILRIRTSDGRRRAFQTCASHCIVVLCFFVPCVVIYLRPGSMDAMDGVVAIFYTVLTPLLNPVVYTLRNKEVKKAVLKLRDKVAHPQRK
Method in brief: as §1

[7] = system: T7, O10G7 A18V P19Q G20A
T7 sequence (whole entry): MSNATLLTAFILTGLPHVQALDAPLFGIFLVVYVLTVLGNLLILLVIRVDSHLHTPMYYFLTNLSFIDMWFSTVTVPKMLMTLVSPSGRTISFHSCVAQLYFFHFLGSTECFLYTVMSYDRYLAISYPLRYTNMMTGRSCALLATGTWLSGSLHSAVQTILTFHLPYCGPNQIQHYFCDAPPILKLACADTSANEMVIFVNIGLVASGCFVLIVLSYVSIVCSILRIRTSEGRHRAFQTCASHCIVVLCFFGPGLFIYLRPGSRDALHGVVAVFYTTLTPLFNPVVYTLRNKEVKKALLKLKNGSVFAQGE
Method in brief: as §1

[8] = system: T8, O10G7 I28V
T8 sequence (whole entry): T7 sequence (whole entry) with V18A, Q19P, A20G, I28V
Method in brief: as §1

[9] = system: T9, A0A140T8K4
T9 sequence (whole entry): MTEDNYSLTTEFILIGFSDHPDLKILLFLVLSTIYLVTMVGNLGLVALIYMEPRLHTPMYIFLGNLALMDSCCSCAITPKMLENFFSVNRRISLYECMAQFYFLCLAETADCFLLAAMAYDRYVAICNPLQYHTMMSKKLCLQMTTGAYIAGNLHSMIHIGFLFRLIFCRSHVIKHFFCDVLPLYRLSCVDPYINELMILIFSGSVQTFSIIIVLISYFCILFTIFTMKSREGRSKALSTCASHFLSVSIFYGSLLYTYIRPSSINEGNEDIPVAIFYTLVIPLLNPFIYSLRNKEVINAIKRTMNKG
Method in brief: as §1

[10] = system: T10, A0A2J8MY22
T10 sequence (whole entry): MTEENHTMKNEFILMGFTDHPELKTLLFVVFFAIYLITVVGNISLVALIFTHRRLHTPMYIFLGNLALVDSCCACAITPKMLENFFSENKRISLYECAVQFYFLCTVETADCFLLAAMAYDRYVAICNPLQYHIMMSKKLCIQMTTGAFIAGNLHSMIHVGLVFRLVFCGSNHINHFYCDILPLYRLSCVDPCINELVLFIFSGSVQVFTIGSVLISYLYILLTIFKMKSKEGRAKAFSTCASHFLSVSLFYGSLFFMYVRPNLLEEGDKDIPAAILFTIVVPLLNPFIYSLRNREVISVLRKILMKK
Method in brief: as §1

[11] = system: T11, A0A2R8ZIW4
T11 sequence (whole entry): T10 sequence (whole entry) with V39I, I280V
Method in brief: as §1

[12] = system: T12, A0A3Q7SVK8
T12 sequence (whole entry): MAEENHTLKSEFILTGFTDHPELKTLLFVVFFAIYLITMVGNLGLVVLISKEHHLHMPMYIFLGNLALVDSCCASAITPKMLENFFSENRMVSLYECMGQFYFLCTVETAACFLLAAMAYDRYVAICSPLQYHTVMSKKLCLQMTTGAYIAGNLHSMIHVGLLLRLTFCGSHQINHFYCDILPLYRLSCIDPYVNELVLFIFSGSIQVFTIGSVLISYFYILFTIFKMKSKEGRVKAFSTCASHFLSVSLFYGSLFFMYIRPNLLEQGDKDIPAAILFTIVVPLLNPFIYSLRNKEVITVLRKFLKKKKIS
Method in brief: as §1

[13] = system: T13, A0A6P3DZI2
T13 sequence (whole entry): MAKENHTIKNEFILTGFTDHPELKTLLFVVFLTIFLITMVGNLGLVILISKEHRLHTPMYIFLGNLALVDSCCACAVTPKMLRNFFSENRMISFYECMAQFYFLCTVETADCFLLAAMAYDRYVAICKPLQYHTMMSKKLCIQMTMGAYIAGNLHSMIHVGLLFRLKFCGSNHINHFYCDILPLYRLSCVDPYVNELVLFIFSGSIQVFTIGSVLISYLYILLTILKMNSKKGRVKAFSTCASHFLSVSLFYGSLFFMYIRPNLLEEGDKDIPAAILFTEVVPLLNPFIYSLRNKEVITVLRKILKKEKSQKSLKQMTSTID
Method in brief: as §1

[14] = system: T14, A0A6P6H1F7
T14 sequence (whole entry): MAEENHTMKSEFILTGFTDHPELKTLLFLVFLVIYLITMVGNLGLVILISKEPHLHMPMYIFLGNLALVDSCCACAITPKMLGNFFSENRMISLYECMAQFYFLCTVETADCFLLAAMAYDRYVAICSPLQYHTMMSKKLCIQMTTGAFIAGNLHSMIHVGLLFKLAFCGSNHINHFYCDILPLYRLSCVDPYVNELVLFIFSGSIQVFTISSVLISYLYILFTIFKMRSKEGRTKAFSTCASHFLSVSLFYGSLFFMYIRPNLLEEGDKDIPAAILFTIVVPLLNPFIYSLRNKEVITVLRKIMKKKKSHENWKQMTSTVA
Method in brief: as §1

[15] = system: T15, A0A1L1SVG7
T15 sequence (whole entry): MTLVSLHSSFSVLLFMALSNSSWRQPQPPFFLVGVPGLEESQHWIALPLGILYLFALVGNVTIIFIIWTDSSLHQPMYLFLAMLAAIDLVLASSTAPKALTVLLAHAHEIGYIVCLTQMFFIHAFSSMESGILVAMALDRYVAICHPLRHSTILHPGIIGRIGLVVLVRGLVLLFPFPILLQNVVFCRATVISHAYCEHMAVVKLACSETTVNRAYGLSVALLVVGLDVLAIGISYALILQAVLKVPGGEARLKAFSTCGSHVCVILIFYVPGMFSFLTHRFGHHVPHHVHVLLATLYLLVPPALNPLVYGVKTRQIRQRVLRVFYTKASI
Method in brief: as §1

[16] = system: T16, A0A140T8K0
T16 sequence (whole entry): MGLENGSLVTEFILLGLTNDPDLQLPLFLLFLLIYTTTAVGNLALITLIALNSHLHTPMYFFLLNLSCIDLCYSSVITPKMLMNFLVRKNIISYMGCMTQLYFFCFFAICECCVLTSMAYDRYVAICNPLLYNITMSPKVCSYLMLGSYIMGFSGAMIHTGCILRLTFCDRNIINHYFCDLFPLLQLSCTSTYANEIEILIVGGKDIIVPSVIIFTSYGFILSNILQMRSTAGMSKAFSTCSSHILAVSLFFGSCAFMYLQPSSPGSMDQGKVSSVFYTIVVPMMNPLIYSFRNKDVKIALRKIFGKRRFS
Method in brief: as §1

Measured: odorant receptor agonist call

CC1=C(O)C(=O)OC1C (stereo unspecified)
inactive: [1] | [2] | [3] | [4] | [5] | [6] | [7] | [8]

CC(=O)c1nccnc1C
active: [10] | [11] | [12] | [14]
inactive: [9] | [13]

CCCCCO
inactive: [9] | [15]

Cc1cnc(C)cn1
inactive: [9] | [13]
active: [10] | [11] | [12] | [14]

CC1=C(O)C(=O)C(C)O1 (stereo unspecified)
inactive: [1] | [2] | [3] | [4] | [5] | [6] | [7] | [8]

Cc1cnc(C)c(C)n1
active: [10] | [11] | [12] | [13] | [14]
not listed: [15] | [16]
inactive: all other assays above

CCC1OC(=O)C(O)=C1C (stereo unspecified)
inactive: [1] | [2] | [3] | [4] | [5] | [6] | [7] | [8]

CCC1OC(C)=C(O)C1=O (stereo unspecified)
inactive: [1] | [2] | [3] | [4] | [5] | [6] | [7] | [8]

CCc1nccnc1OC
inactive: [9] | [13]
active: [10] | [11] | [12] | [14]

CCCC(S)CCOC(C)=O (stereo unspecified)
inactive: [1] | [2] | [3] | [4] | [5] | [6] | [7] | [8]

O=c1ccc2ccccc2o1
inactive: [9] | [15]

CCc1ncc(C)nc1CC
inactive: [16] | [9]
active: [10] | [11] | [12] | [13] | [14]

CCCCCCCC(=O)[O-].[H+]
inactive: [9] | [15]

COc1nccnc1CC(C)C
active: [10] | [11] | [12] | [14]
inactive: [9] | [13]

CC1CCc2nccnc21 (stereo unspecified)
inactive: [9] | [13]
active: [10] | [11] | [12] | [14]

CCc1cnc(C)c(C)n1
inactive: [11] | [12] | [13] | [14]
active: [9] | [10]

COc1cnccn1
active: [10] | [11] | [12] | [14]
inactive: [16] | [9] | [13]

CCCCC=CCCC=O
active: [3]
